From ChEMBL document CHEMBL1154067, “Antiviral and cytotoxic activities of aminoarylazo compounds and aryltriazene derivatives” (Bioorg Med Chem, 2009)
Activity calls are given as the source filed them. How the calls were made is not given here.

Legend:
[1] = tested on: Respiratory syncytial virus; assay: Antiviral activity against Respiratory syncytial virus A2 infected in Vero-76 cells after 5 days by plaque reduction assay; type: functional, organism-based; details: human respiratory syncytial virus, A2, Vero 76, 120 h
[2] = tested on: Vaccinia virus; assay: Antiviral activity against Vaccinia virus after 3 days by plaque reduction assay; type: functional, organism-based; details: Orthopoxvirus vaccinia
[3] = tested on: Coxsackievirus B2; assay: Antiviral activity against Coxsackie virus type B2 virus infected in african green monkey Vero-76 cells after 3 days by plaque reduction assay; type: functional, organism-based; details: Enterovirus B, Vero 76, 72 h
Method in brief: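 Vero 76 cells seeded at 2 × 10^5 cells/well, grown overnight to confluence at 37 °C in 5% CO2, then infected at 50–100 PFU/well. Unadsorbed virus removed. Overlay of DMEM with 1% inactivated FCS and 0.75% methylcellulose, with or without serial compound dilutions. After 3 days at 37 °C, fixed and stained with crystal violet in PBS/50% ethanol; plaques counted. EC50 is the concentration reducing plaque number by 50%.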

[4] = Cytotoxicity against MDBK cells after 48 to 96 hrs by MTT assay; type: cell-based, Bos taurus; details: cattle, mdbk
Method in brief: (§1)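 Mock-infected cells in maintenance medium, MDBK at 6 × 10^5 and BHK at 1 × 10^6 cells/mL initial density, with or without serial compound dilutions. Run in parallel with antiviral assays. Viability by MTT after 48–96 h at 37 °C, 5% CO2. CC50 = concentration reducing viability 50%.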

[5] = tested on: Yellow fever virus; assay: Antiviral activity against Yellow fever virus infected in BHK-21 cells assessed as inhibition of virus-induced cytopathicity after 3 to 4 days by MTT assay; type: functional, organism-based
[6] = tested on: Human alphaherpesvirus 1; assay: Antiviral activity against HSV1 infected in Vero-76 cells after 3 days by plaque reduction assay; type: functional, organism-based; details: Human alphaherpesvirus 1, Vero 76, 72 h
[7] = tested on: MT4; assay: Cytotoxicity against human MT4 cells after 96 hrs by MTT assay; type: cell-based; details: mt4, 96 h
Method in brief: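 Exponentially growing mock-infected MT-4 seeded at 1 × 10^5 cells/mL in RPMI-1640 with 10% FCS, penicillin and streptomycin. Incubated with or without serial compound dilutions at 37 °C, 5% CO2. Viability by MTT after 96 h. CC50 = concentration reducing viability 50%.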

[8] = tested on: Vero; assay: Cytotoxicity against african green monkey Vero 76 cells by crystal violet staining; type: cell-based; details: chlorocebus sabaeus, vero
Method in brief: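 Mock-infected Vero 76 seeded at 4 × 10^5 cells/mL, run in parallel with plaque assays, with or without serial compound dilutions. Cell number of monolayers determined by crystal violet staining. CC50 = concentration reducing viable cell number 50%.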

[9] = tested on: Human immunodeficiency virus 1; assay: Antiviral activity against HIV1 infected in human MT4 cells assessed as inhibition of virus-induced cytopathicity after 4 days by MTT assay; type: functional, organism-based
[10] = Cytotoxicity against hamster BHK21 cells assessed as reduction in cell viability after 48 to 96 hrs by MTT assay; type: cell-based, Mesocricetus auratus, BHK-21; details: bhk-21; method in brief: as §1
[11] = tested on: Mammalian orthoreovirus 1; assay: Antiviral activity against Reovirus-1 infected in BHK-21 cells assessed as inhibition of virus-induced cytopathicity after 3 to 4 days by MTT assay; type: functional, organism-based; details: Mammalian orthoreovirus 1, BHK-21
Method in brief: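 BHK-21 cells seeded at 5 × 10^4 cells/well, grown overnight to confluent monolayers at 37 °C in 5% CO2, then infected at m.o.i. 0.01 in serum-free medium. One hour later, MEM Earle's with 1% final inactivated FCS added, with or without serial compound dilutions. Viability read by MTT after 3–4 days at 37 °C. EC50 is the concentration giving 50% protection from cytopathogenicity.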

[12] = tested on: Poliovirus 1; assay: Antiviral activity against Human poliovirus 1 strain Sabin after 2 days by plaque reduction assay; type: functional; details: Enterovirus C, 48 h
[13] = tested on: Vesicular stomatitis virus; assay: Antiviral activity against Vesicular stomatitis virus after 2 days by plaque reduction assay; type: functional, organism-based

SMILES | EC50 [1] | Activity [2] | EC50 [3] | CC50 [4] | EC50 [5] | EC50 [6] | CC50 [7] | CC50 [8] | inhibition [9] | CC50 [10] | EC50 [11] | EC50 [12] | Activity [13]
O=[N+]([O-])c1cccc(/N=N/N2CCCC2)c1 | 8 µM | inactive | > 80 µM | > 100 µM | > 42 µM | > 80 µM | 66 µM | 80 µM | inactive | 42 µM | > 42 µM | 30 µM | inactive
FC(F)(F)c1cccc(/N=N/N2CCCC2)c1 | > 100 µM | inactive | > 100 µM | > 100 µM | > 100 µM | > 100 µM | > 100 µM | > 100 µM | inactive | > 100 µM | > 100 µM | > 100 µM | inactive
O=C1CCN(/N=N/c2ccccc2)CC1 | > 60 µM | inactive | 13 µM | ≥ 100 µM | > 90 µM | > 60 µM | > 100 µM | 60 µM | inactive | 90 µM | > 90 µM | > 60 µM | inactive
Brc1cccc(/N=N/N2CCCC2)c1 | > 100 µM | inactive | > 100 µM | > 100 µM | > 100 µM | > 100 µM | > 100 µM | ≥ 100 µM | inactive | > 100 µM | > 100 µM | > 100 µM | inactive
CN1CCN(/N=N/c2ccccc2)CC1 | > 45 µM | inactive | 14 µM | > 100 µM | > 70 µM | > 45 µM | 65 µM | 45 µM | inactive | 70 µM | > 70 µM | > 45 µM | inactive
Fc1ccc(F)c(/N=N/N2CCCC2)c1 | > 100 µM | inactive | 35 µM | > 100 µM | > 100 µM | > 100 µM | > 100 µM | > 100 µM | inactive | > 100 µM | > 100 µM | 44 µM | inactive
Clc1cccc(/N=N/N2CCCCC2)c1 | > 100 µM | inactive | > 100 µM | > 100 µM | > 100 µM | > 100 µM | > 100 µM | > 100 µM | inactive | > 100 µM | > 100 µM | > 100 µM | inactive
c1ccc(/N=N/N2CCN(c3ccccc3)CC2)cc1 | 8 µM | inactive | > 100 µM | > 100 µM | > 100 µM | > 100 µM | 33 µM | ≥ 100 µM | inactive | > 100 µM | > 100 µM | > 100 µM | inactive
CCOC(=O)N1CCN(/N=N/c2ccccc2)CC1 | > 90 µM | inactive | 30 µM | > 100 µM | > 100 µM | > 90 µM | 100 µM | 90 µM | inactive | > 100 µM | > 100 µM | > 90 µM | inactive
c1ccc(/N=N/N2CCCCC2)cc1 | > 100 µM | inactive | > 100 µM | > 100 µM | > 100 µM | > 100 µM | > 100 µM | > 100 µM | inactive | > 100 µM | > 100 µM | > 100 µM | inactive
O=c1cccc2n1CC1CC2CN(/N=N/c2ccc(Cl)cc2)C1 (centres undefined) | > 55 µM | inactive | > 55 µM | 97 µM | > 85 µM | > 55 µM | 46 µM | 55 µM | inactive | 85 µM | > 85 µM | > 55 µM | inactive
COc1ccc(/N=N/N2CCCC2)cc1 | > 90 µM | inactive | > 90 µM | 60 µM | > 100 µM | > 90 µM | 68 µM | 90 µM | inactive | ≥ 100 µM | > 100 µM | > 90 µM | inactive
c1ccc(/N=N/N2CCCC2)cc1 | ≥ 100 µM | inactive | > 100 µM | > 100 µM | > 100 µM | > 100 µM | > 100 µM | > 100 µM | inactive | ≥ 100 µM | > 100 µM | > 100 µM | inactive
Clc1ccc(/N=N/N2CCCC2)cc1 | > 100 µM | inactive | > 100 µM | > 100 µM | > 100 µM | > 100 µM | > 100 µM | > 100 µM | inactive | > 100 µM | > 100 µM | 42 µM | inactive
O=c1cccc2n1CC1CC2CN(/N=N/c2cccc([N+](=O)[O-])c2)C1 (centres undefined) | ≥ 90 µM | inactive | > 90 µM | > 100 µM | > 100 µM | > 90 µM | > 100 µM | 90 µM | inactive | > 100 µM | 80 µM | > 90 µM | inactive
c1ccc(/N=N/N2CCN(c3ncccn3)CC2)cc1 | > 65 µM | inactive | 10 µM | > 100 µM | > 100 µM | > 65 µM | 90 µM | 65 µM | inactive | > 100 µM | > 100 µM | > 65 µM | inactive
Brc1ccc(/N=N/N2CCCCC2)cc1 | 73 µM | inactive | 25 µM | > 100 µM | > 100 µM | > 100 µM | > 100 µM | > 100 µM | inactive | > 100 µM | > 100 µM | > 100 µM | inactive
O=[N+]([O-])c1ccc(/N=N/N2CCCC2)cc1 | 60 µM | inactive | > 90 µM | > 100 µM | > 100 µM | > 90 µM | ≥ 100 µM | 90 µM | inactive | ≥ 100 µM | > 100 µM | 15 µM | inactive
Brc1cccc(/N=N/N2CCCCC2)c1 | > 85 µM | inactive | > 85 µM | > 100 µM | > 100 µM | > 85 µM | > 100 µM | 85 µM | inactive | > 100 µM | > 100 µM | > 85 µM | inactive
Clc1ccc(/N=N/N2CCCC2)cc1Cl | 20 µM | inactive | > 58 µM | 70 µM | > 50 µM | > 58 µM | 75 µM | 58 µM | inactive | 50 µM | > 50 µM | 25 µM | inactive
c1ccc(N=NNc2ccccc2)cc1 | – | – | – | > 100 µM | – | – | 47 µM | 90 µM | – | > 100 µM | – | – | –
